Measured values taken from ChEMBL document CHEMBL4673184, “Synthesis and biological evaluation of S-lipidated lipopeptides of a connexin 43 channel inhibitory peptide” (RSC Med Chem, 2020).
Active and inactive are the calls of the source. The calls are words filed in the database; no cut-off is given here. Where a SMILES comes first, the peptide text is derived from it. [ ]: non-standard residue; d: D form. The star is where a group is joined. Ethyl(2-stearoyloxy) = CCCCCCCCCCCCCCCCCC(=O)OCC*; Ethyl(2-palmitoyloxy) = CCCCCCCCCCCCCCCC(=O)OCC*; CH2CH2OBz(4-tBu) = CC(C)(C)c1ccc(C(=O)OCC*)cc1; Ethyl(2-decanoyloxy) = CCCCCCCCCC(=O)OCC*; Ethyl(2-butanoyloxy) = CCCC(=O)OCC*; Ethyl(2-OPiv) = CC(C)(C)C(=O)OCC*; Mpa = O=C(O)CCS

Each molecule was assayed against Gap junction alpha-1 protein (Homo sapiens) (UniProt P17302) (assay: Inhibition of Cx43 in hypoxic-acidic ion-shifted ringers solution-induced human cerebral microvascular endothelial cell model of ischaemic injury assessed as ATP release at 10 uM measured after 2 hrs by luciferin-luciferase based luminescence assay relative to control).
Design: scale not given: the % may be the effect or the level left
Method in brief: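 hCMVEC (passages 8-17) seeded at 2 x 10^6/well on collagen-I (1 µg/cm²) and grown 48 h to a confluent monolayer. Washed in NR, then exposed 2 h in HAIR (pH 6.6, N₂-bubbled, low Ca²⁺, K-gluconate/NMDG) containing peptide at 10 µM. Supernatant diluted 1:10 in firefly luciferase mix and read at 560 nm against an ATP standard (0-50 nM). Expressed as % of HAIR-only, mean of n=3.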

Gap junction alpha-1 protein (Homo sapiens), sequence (P17302 whole entry): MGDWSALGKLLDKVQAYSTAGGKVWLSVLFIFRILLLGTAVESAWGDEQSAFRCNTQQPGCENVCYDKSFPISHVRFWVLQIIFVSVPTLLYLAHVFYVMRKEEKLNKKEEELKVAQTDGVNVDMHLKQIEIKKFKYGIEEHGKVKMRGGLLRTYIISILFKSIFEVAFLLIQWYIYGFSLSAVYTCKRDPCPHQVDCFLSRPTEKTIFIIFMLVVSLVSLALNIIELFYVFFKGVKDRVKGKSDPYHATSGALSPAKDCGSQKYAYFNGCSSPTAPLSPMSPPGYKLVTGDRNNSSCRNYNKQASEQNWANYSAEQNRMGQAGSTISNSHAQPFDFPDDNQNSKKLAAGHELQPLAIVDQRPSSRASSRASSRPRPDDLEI

With `CCCC(=O)OCCSC[C@H](NC(=O)[C@@H](NC(=O)[C@@H]1CCCN1C(=O)[C@H](CCCNC(=N)N)NC(=O)[C@H](CO)NC(=O)[C@H](CC(C)C)NC(=O)[C@H](Cc1ccccc1)NC(=O)[C@H](CS)NC(=O)[C@H](CC(=O)O)NC(=O)[C@@H](N)C(C)C)[C@@H](C)O)C(=O)N[C@@H](CCCCN)C(=O)N[C@H](C(=O)O)[C@@H](C)O` (H-VDCFLSRPTC(Ethyl(2-butanoyloxy))KT-OH) as the molecule, how does the Activity read?
Its Activity is 32%.

With `CCCCCCCCCCCCCCCC(=O)OCCSC[C@H](NC(=O)[C@H](CCCCN)NC(=O)[C@H](CCC(=O)O)NC(=O)[C@@H](NC(=O)[C@@H]1CCCN1C(=O)[C@H](CCCNC(=N)N)NC(=O)[C@H](CO)NC(=O)[C@H](CC(C)C)NC(=O)[C@H](Cc1ccccc1)NC(=O)[C@H](CS)NC(=O)[C@H](CC(=O)O)NC(=O)[C@@H](N)C(C)C)[C@@H](C)O)C(=O)O` (H-VDCFLSRPTEKC(Ethyl(2-palmitoyloxy))-OH) as the molecule, how does the Activity read?
Its Activity is 131%.

How did the Activity turn out when `CCCCCCCCCCCCCCCC(=O)OCCSC[C@H](NC(=O)[C@H](CS)NC(=O)[C@H](CC(=O)O)NC(=O)[C@@H](N)C(C)C)C(=O)N[C@@H](CC(C)C)C(=O)N[C@@H](CO)C(=O)N[C@@H](CCCNC(=N)N)C(=O)N1CCC[C@H]1C(=O)N[C@H](C(=O)N[C@@H](CCC(=O)O)C(=O)N[C@@H](CCCCN)C(=O)N[C@H](C(=O)O)[C@@H](C)O)[C@@H](C)O` (H-VDCC(Ethyl(2-palmitoyloxy))LSRPTEKT-OH) was run?
The Activity was “inactive”.

`CCCCCCCCCCCCCCCCCC(=O)OCCSC[C@H](NC(=O)[C@H](CS)NC(=O)[C@H](CC(=O)O)NC(=O)[C@@H](N)C(C)C)C(=O)N[C@@H](CC(C)C)C(=O)N[C@@H](CO)C(=O)N[C@@H](CCCNC(=N)N)C(=O)N1CCC[C@H]1C(=O)N[C@H](C(=O)N[C@@H](CCC(=O)O)C(=O)N[C@@H](CCCCN)C(=O)N[C@H](C(=O)O)[C@@H](C)O)[C@@H](C)O` (H-VDCC(Ethyl(2-stearoyloxy))LSRPTEKT-OH) was tested. Which Activity did it give?
The Activity was “inactive”.

How did the Activity turn out when `CC(C)C[C@H](NC(=O)[C@H](Cc1ccccc1)NC(=O)[C@H](CS)NC(=O)[C@H](CC(=O)O)NC(=O)[C@@H](N)CSCCOC(=O)C(C)(C)C)C(=O)N[C@@H](CO)C(=O)N[C@@H](CCCNC(=N)N)C(=O)N1CCC[C@H]1C(=O)N[C@H](C(=O)N[C@@H](CCC(=O)O)C(=O)N[C@@H](CCCCN)C(=O)N[C@H](C(=O)O)[C@@H](C)O)[C@@H](C)O` (H-C(Ethyl(2-OPiv))DCFLSRPTEKT-OH) was run?
The Activity was “inactive”.

`CC(C)C[C@H](NC(=O)[C@H](Cc1ccccc1)NC(=O)[C@H](CS)NC(=O)[C@H](CC(=O)O)NC(=O)[C@@H](N)C(C)C)C(=O)N[C@@H](CO)C(=O)N[C@@H](CCCNC(=N)N)C(=O)N1CCC[C@H]1C(=O)N[C@H](C(=O)N[C@@H](CCC(=O)O)C(=O)N[C@@H](CCCCN)C(=O)N[C@@H](CSCCOC(=O)c1ccc(C(C)(C)C)cc1)C(=O)O)[C@@H](C)O` (H-VDCFLSRPTEKC(CH2CH2OBz(4-tBu))-OH) was tested. Which Activity did it give?
The Activity was “inactive”.

For `CCCCCCCCCC(=O)OCCSCCC(=O)N[C@H](C(=O)N[C@@H](CC(=O)O)C(=O)N[C@@H](CS)C(=O)N[C@@H](Cc1ccccc1)C(=O)N[C@@H](CC(C)C)C(=O)N[C@@H](CO)C(=O)N[C@@H](CCCNC(=N)N)C(=O)N1CCC[C@H]1C(=O)N[C@H](C(=O)N[C@@H](CCC(=O)O)C(=O)N[C@@H](CCCCN)C(=O)N[C@H](C(=O)O)[C@@H](C)O)[C@@H](C)O)C(C)C` ([Mpa](Ethyl(2-decanoyloxy))VDCFLSRPTEKT-OH), which Activity is on record?
The Activity was “inactive”.

How did the Activity turn out when `CCCCCCCCCC(=O)OCCSC[C@H](NC(=O)[C@H](CS)NC(=O)[C@H](CC(=O)O)NC(=O)[C@@H](N)C(C)C)C(=O)N[C@@H](CC(C)C)C(=O)N[C@@H](CO)C(=O)N[C@@H](CCCNC(=N)N)C(=O)N1CCC[C@H]1C(=O)N[C@H](C(=O)N[C@@H](CCC(=O)O)C(=O)N[C@@H](CCCCN)C(=O)N[C@H](C(=O)O)[C@@H](C)O)[C@@H](C)O` (H-VDCC(Ethyl(2-decanoyloxy))LSRPTEKT-OH) was run?
Its Activity is “inactive”.

How did the Activity turn out when `CCCC(=O)OCCSC[C@H](NC(=O)[C@H](CC(C)C)NC(=O)[C@H](Cc1ccccc1)NC(=O)[C@H](CS)NC(=O)[C@H](CC(=O)O)NC(=O)[C@@H](N)C(C)C)C(=O)N[C@@H](CCCNC(=N)N)C(=O)N1CCC[C@H]1C(=O)N[C@H](C(=O)N[C@@H](CCC(=O)O)C(=O)N[C@@H](CCCCN)C(=O)N[C@H](C(=O)O)[C@@H](C)O)[C@@H](C)O` (H-VDCFLC(Ethyl(2-butanoyloxy))RPTEKT-OH) was run?
The Activity was “inactive”.

How did the Activity turn out when `CC1(C)[C@@H](OC(=O)CCC(=O)O)CC[C@]2(C)[C@H]3C(=O)C=C4[C@@H]5C[C@@](C)(C(=O)O)CC[C@]5(C)CC[C@@]4(C)[C@]3(C)CC[C@@H]12` was run?
Its Activity is 23.3%.

Which Activity does the source give for `CC(C)C[C@H](NC(=O)[C@H](Cc1ccccc1)NC(=O)[C@H](CS)NC(=O)[C@H](CC(=O)O)NC(=O)[C@@H](NC(=O)CCSCCOC(=O)c1ccc(C(C)(C)C)cc1)C(C)C)C(=O)N[C@@H](CO)C(=O)N[C@@H](CCCNC(=N)N)C(=O)N1CCC[C@H]1C(=O)N[C@H](C(=O)N[C@@H](CCC(=O)O)C(=O)N[C@@H](CCCCN)C(=O)N[C@H](C(=O)O)[C@@H](C)O)[C@@H](C)O` ([Mpa](CH2CH2OBz(4-tBu))VDCFLSRPTEKT-OH) here?
The Activity was “inactive”.

How did the Activity turn out when `CCCCCCCCCCCCCCCCCC(=O)OCCSC[C@H](NC(=O)[C@@H](NC(=O)[C@@H]1CCCN1C(=O)[C@H](CCCNC(=N)N)NC(=O)[C@H](CO)NC(=O)[C@H](CC(C)C)NC(=O)[C@H](Cc1ccccc1)NC(=O)[C@H](CS)NC(=O)[C@H](CC(=O)O)NC(=O)[C@@H](N)C(C)C)[C@@H](C)O)C(=O)N[C@@H](CCCCN)C(=O)N[C@H](C(=O)O)[C@@H](C)O` (H-VDCFLSRPTC(Ethyl(2-stearoyloxy))KT-OH) was run?
Its Activity is 83.7%.

For `CCCCCCCCCCCCCCCC(=O)OCCSC[C@H](NC(=O)[C@@H](NC(=O)[C@@H]1CCCN1C(=O)[C@H](CCCNC(=N)N)NC(=O)[C@H](CO)NC(=O)[C@H](CC(C)C)NC(=O)[C@H](Cc1ccccc1)NC(=O)[C@H](CS)NC(=O)[C@H](CC(=O)O)NC(=O)[C@@H](N)C(C)C)[C@@H](C)O)C(=O)N[C@@H](CCCCN)C(=O)N[C@H](C(=O)O)[C@@H](C)O` (H-VDCFLSRPTC(Ethyl(2-palmitoyloxy))KT-OH), which Activity is on record?
Its Activity is 114%.

For `CCCCCCCCCC(=O)OCCSC[C@H](NC(=O)[C@@H](NC(=O)[C@@H]1CCCN1C(=O)[C@H](CCCNC(=N)N)NC(=O)[C@H](CO)NC(=O)[C@H](CC(C)C)NC(=O)[C@H](Cc1ccccc1)NC(=O)[C@H](CS)NC(=O)[C@H](CC(=O)O)NC(=O)[C@@H](N)C(C)C)[C@@H](C)O)C(=O)N[C@@H](CCCCN)C(=O)N[C@H](C(=O)O)[C@@H](C)O` (H-VDCFLSRPTC(Ethyl(2-decanoyloxy))KT-OH), which Activity is on record?
Its Activity is 96%.

For `CCCCCCCCCCCCCCCC(=O)OCCSCCC(=O)N[C@H](C(=O)N[C@@H](CC(=O)O)C(=O)N[C@@H](CS)C(=O)N[C@@H](Cc1ccccc1)C(=O)N[C@@H](CC(C)C)C(=O)N[C@@H](CO)C(=O)N[C@@H](CCCNC(=N)N)C(=O)N1CCC[C@H]1C(=O)N[C@H](C(=O)N[C@@H](CCC(=O)O)C(=O)N[C@@H](CCCCN)C(=O)N[C@H](C(=O)O)[C@@H](C)O)[C@@H](C)O)C(C)C` ([Mpa](Ethyl(2-palmitoyloxy))VDCFLSRPTEKT-OH), which Activity is on record?
The Activity was “inactive”.

Which Activity does the source give for `CC(C)C[C@H](NC(=O)[C@H](Cc1ccccc1)NC(=O)[C@H](CS)NC(=O)[C@H](CC(=O)O)NC(=O)[C@@H](NC(=O)CCSCCOC(=O)C(C)(C)C)C(C)C)C(=O)N[C@@H](CO)C(=O)N[C@@H](CCCNC(=N)N)C(=O)N1CCC[C@H]1C(=O)N[C@H](C(=O)N[C@@H](CCC(=O)O)C(=O)N[C@@H](CCCCN)C(=O)N[C@H](C(=O)O)[C@@H](C)O)[C@@H](C)O` ([Mpa](Ethyl(2-OPiv))VDCFLSRPTEKT-OH) here?
The Activity was “inactive”.

For `CC(C)C[C@H](NC(=O)[C@H](Cc1ccccc1)NC(=O)[C@H](CS)NC(=O)[C@H](CC(=O)O)NC(=O)[C@@H](N)C(C)C)C(=O)N[C@@H](CO)C(=O)N[C@@H](CCCNC(=N)N)C(=O)N1CCC[C@H]1C(=O)N[C@H](C(=O)N[C@@H](CCC(=O)O)C(=O)N[C@@H](CCCCN)C(=O)N[C@@H](CSCCOC(=O)C(C)(C)C)C(=O)O)[C@@H](C)O` (H-VDCFLSRPTEKC(Ethyl(2-OPiv))-OH), which Activity is on record?
The Activity was “inactive”.

`CCCCCCCCCCCCCCCC(=O)OCCSC[C@H](N)C(=O)N[C@@H](CC(=O)O)C(=O)N[C@@H](CS)C(=O)N[C@@H](Cc1ccccc1)C(=O)N[C@@H](CC(C)C)C(=O)N[C@@H](CO)C(=O)N[C@@H](CCCNC(=N)N)C(=O)N1CCC[C@H]1C(=O)N[C@H](C(=O)N[C@@H](CCC(=O)O)C(=O)N[C@@H](CCCCN)C(=O)N[C@H](C(=O)O)[C@@H](C)O)[C@@H](C)O` (H-C(Ethyl(2-palmitoyloxy))DCFLSRPTEKT-OH) was tested. Which Activity did it give?
The Activity was “inactive”.

With `CC(C)C[C@H](NC(=O)[C@H](Cc1ccccc1)NC(=O)[C@H](CS)NC(=O)[C@H](CC(=O)O)NC(=O)[C@@H](N)C(C)C)C(=O)N[C@@H](CO)C(=O)N[C@@H](CCCNC(=N)N)C(=O)N1CCC[C@H]1C(=O)N[C@H](C(=O)N[C@@H](CSCCOC(=O)C(C)(C)C)C(=O)N[C@@H](CCCCN)C(=O)N[C@H](C(=O)O)[C@@H](C)O)[C@@H](C)O` (H-VDCFLSRPTC(Ethyl(2-OPiv))KT-OH) as the molecule, how does the Activity read?
The Activity was “inactive”.

With `CC(C)C[C@H](NC(=O)[C@H](Cc1ccccc1)NC(=O)[C@H](CS)NC(=O)[C@H](CC(=O)O)NC(=O)[C@@H](N)C(C)C)C(=O)N[C@@H](CO)C(=O)N[C@@H](CCCNC(=N)N)C(=O)N1CCC[C@H]1C(=O)N[C@H](C(=O)N[C@@H](CSCCOC(=O)c1ccc(C(C)(C)C)cc1)C(=O)N[C@@H](CCCCN)C(=O)N[C@H](C(=O)O)[C@@H](C)O)[C@@H](C)O` (H-VDCFLSRPTC(CH2CH2OBz(4-tBu))KT-OH) as the molecule, how does the Activity read?
Its Activity is “inactive”.

How did the Activity turn out when `CCCC(=O)OCCSC[C@H](NC(=O)[C@H](CS)NC(=O)[C@H](CC(=O)O)NC(=O)[C@@H](N)C(C)C)C(=O)N[C@@H](CC(C)C)C(=O)N[C@@H](CO)C(=O)N[C@@H](CCCNC(=N)N)C(=O)N1CCC[C@H]1C(=O)N[C@H](C(=O)N[C@@H](CCC(=O)O)C(=O)N[C@@H](CCCCN)C(=O)N[C@H](C(=O)O)[C@@H](C)O)[C@@H](C)O` (H-VDCC(Ethyl(2-butanoyloxy))LSRPTEKT-OH) was run?
Its Activity is “inactive”.
